How the values were obtained:
Assay type in all cases: tissue-based
[1] = target: T1, Amine oxidase [flavin-containing] B (Rattus norvegicus, UniProt P19643); assay: Inhibition of Sprague-Dawley rat MAO-B in brain mitochondrial homogenate assessed as 4-hydroxyquinoline by spectrophotometric method
T1 sequence (P19643 whole entry): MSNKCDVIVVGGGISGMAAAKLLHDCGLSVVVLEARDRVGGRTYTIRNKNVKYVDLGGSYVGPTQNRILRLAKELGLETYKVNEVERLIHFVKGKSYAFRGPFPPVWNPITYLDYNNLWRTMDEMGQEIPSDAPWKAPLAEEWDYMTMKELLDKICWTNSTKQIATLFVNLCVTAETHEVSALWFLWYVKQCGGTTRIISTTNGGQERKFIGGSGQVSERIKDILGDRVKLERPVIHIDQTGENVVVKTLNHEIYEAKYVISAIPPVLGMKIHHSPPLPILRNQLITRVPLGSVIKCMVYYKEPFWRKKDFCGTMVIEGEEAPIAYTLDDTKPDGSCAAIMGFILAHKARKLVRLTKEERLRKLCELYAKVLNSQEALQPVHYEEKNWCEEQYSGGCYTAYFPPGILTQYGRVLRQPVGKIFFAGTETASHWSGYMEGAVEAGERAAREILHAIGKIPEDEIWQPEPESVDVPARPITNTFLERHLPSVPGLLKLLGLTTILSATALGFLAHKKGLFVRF

[2] = target: T2, MAO-A (amine oxidase [flavin-containing] A) (Rattus norvegicus, UniProt P21396); assay: Inhibition of Sprague-Dawley rat MAO-A in brain mitochondrial homogenate assessed as 4-hydroxyquinoline at 10 uM by spectrophotometric method
T2 sequence (P21396 whole entry): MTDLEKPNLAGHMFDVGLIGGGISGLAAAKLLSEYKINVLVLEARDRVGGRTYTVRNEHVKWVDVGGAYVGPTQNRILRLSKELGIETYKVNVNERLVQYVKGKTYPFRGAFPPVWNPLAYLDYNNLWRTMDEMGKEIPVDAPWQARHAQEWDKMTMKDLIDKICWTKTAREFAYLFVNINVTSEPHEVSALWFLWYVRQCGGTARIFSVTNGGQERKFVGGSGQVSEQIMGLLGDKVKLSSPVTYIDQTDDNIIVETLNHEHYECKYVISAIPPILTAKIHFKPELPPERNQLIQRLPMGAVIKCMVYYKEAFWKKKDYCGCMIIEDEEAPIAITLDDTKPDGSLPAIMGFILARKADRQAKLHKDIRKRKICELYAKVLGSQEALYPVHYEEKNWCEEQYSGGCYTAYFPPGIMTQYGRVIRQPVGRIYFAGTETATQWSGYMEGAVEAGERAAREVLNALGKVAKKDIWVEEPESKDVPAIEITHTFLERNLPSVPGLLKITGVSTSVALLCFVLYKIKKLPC
Summary of the method: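 Crude mitochondrial fraction from male Sprague-Dawley rat brain (200-250 g) was used at 1 mg/mL and pretreated with (-)-L-deprenyl 250 nM to isolate MAO-A. Compound was given at 10 μM in DMSO (final 5% v/v) with a 5 min preincubation. Kynuramine was added at 90 μM (KM), and 4-hydroxyquinoline formation was read at 314 nm for 5 min. Values are means of 2-3 independent experiments.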

[3] = target: T3, Amine oxidase [flavin-containing] A (Rattus norvegicus, UniProt P21396); assay: Inhibition of Sprague-Dawley rat MAO-A in brain mitochondrial homogenate assessed as 4-hydroxyquinoline by spectrophotometric method
T3 sequence (P21396 whole entry): T2 sequence (P21396 whole entry)
Summary of the method: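 The MAO-A source was a crude male Sprague-Dawley rat brain mitochondrial fraction (1 mg/mL), pretreated with (-)-L-deprenyl 250 nM. Compound in DMSO (final 5% v/v) was preincubated for 5 min, then kynuramine was added at 90 μM (KM). 4-Hydroxyquinoline formation was monitored at 314 nm for 5 min.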

Structure (SMILES)	IC50 [1]	inhibition at 10 µM [2]	IC50 [3]
N#CCCc1cc(=O)oc2cc(OCc3cccc(Cl)c3)ccc12	28.8 nM	22%	–
NC(=O)CNc1cc(=O)oc2cc(OCc3cccc(Cl)c3)ccc12	49 nM	–	95.5 nM
CCNC(=O)Nc1cc(=O)oc2cc(OCc3cccc(Cl)c3)ccc12	31600 nM	–	–
O=C(O)c1cc(=O)oc2cc(OCc3cccc(Cl)c3)ccc12	100000 nM	–	–
O=C(O)COc1cc(=O)oc2cc(OCc3cccc(Cl)c3)ccc12	31600 nM	–	–
NC(=O)CCc1cc(=O)oc2cc(OCc3cccc(Cl)c3)ccc12	15.1 nM	–	4270 nM
O=C(CCl)Nc1cc(=O)oc2cc(OCc3cccc(Cl)c3)ccc12	398 nM	–	5750 nM
O=C(O)CCc1cc(=O)oc2cc(OCc3cccc(Cl)c3)ccc12	1200 nM	13%	–

Second part, the compound after the results:

IC50 [1]	inhibition at 10 µM [2]	IC50 [3]	Structure (SMILES)
32.4 nM	22%	–	O=c1cc(CCBr)c2ccc(OCc3cccc(Cl)c3)cc2o1
12.9 nM	3%	–	O=c1cc(CCCl)c2ccc(OCc3cccc(Cl)c3)cc2o1
3800 nM	1%	–	O=c1cc(CCN2CCCCC2)c2ccc(OCc3cccc(Cl)c3)cc2o1
7.41 nM	–	4680 nM	O=c1cc(CCO)c2ccc(OCc3cccc(Cl)c3)cc2o1
